An excerpt weighted towards active compounds, which were near 2.5% of everything screened.
TCR CD3 inh = blocks the human TCR-CD3 interaction; AID 651800; 0.37% of 360,000 active; TAMRA-labeled TCR probe fluorescence, biochemical; inhibition, % at 9.4 µM;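 note: recombinant mutant TCR 2C K166C tagged with TAMRA read by polarization; 0% = receptor in buffer alone and 100% = receptor with positive control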
mABHD4 FP = ABHD4 (mouse) inhibition, primary FP screen; inhibition, % at 8.92 µM; 0.54% of 370,000 active; purified mABHD4, FP-Rh probe fluorescence polarization;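 active = inhibition exceeding the mean over every tested compound plus 3 SD, cut at about 30% in these data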;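 note: 0% = plate median of compound wells and 100% = S159A mutant with DMSO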
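Test system: mouse ABHD4 enzyme, wild type. Reagent: FP-Rh fluorescent activity-based probe, added after compound pre-incubation. Timing: pre-incubation 45 min, probe exposure 60 min, at 25 °C. Technique: FP readout, ex 525 nm / em 598 nm. Benchmarks: high control S159A mutant with DMSO, low control median of compound wells.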
rCAG RNA binder = binds r(CAG) RNA repeats | inhibition, % at 3 µM | AID 651821 | r(CAG) RNA repeat, TO-PRO-1 dye displacement fluorescence | 1.3% of 370,000 active;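 active = inhibition above the plate cutoff, the mean of all test compounds on that plate plus 3 SD, cut at about 35% in these data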;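 note: 0% = DMSO alone and 100% = 100 µM mitoxantrone as full dye displacement; higher means more dye released from RNA so lower well fluorescence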
SIAE primary = inhibitors of human sialic acid acetylesterase SIAE. AID 1053197. 0.69% of 370,000 active. SIAE FP-Rh probe binding, fluorescence polarization. Q9HAT2. inhibition, % at 9.66 µM;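 active = inhibition above a cutoff: mean of compounds within the control limits plus 3 SD of those, cut at about 17% in these data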;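 note: 0% = plate median of compound wells and 100% = probe without SIAE protein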
HTRA1 inh = inhibitors of human serine peptidase HTRA1. recombinant HTRA1, FP-rhodamine activity-based probe, fluorescence polarization. inhibition, % at 5.96 µM. 0.5% of 340,000 active. AID 504803; in the data active = inhibition above about 36%;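 note: 0% = enzyme with DMSO and 100% = wells lacking enzyme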
Target sequence (Q92743 whole entry, looked up): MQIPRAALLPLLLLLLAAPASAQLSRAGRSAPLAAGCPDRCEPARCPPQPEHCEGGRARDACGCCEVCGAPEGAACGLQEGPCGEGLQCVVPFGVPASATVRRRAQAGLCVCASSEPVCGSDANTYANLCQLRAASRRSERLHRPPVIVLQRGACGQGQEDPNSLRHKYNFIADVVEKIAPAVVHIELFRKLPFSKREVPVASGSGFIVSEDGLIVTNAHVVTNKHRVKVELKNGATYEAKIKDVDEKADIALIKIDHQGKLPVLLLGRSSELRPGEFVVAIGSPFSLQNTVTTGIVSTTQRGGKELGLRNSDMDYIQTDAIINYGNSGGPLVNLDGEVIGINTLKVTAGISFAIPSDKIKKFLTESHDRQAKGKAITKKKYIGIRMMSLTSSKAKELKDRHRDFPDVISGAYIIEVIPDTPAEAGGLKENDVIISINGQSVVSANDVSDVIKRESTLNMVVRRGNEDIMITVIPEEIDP
HTRA1 conf = HTRA1 (human) inhibition, confirmation; shares compounds with HTRA1 inh; recombinant HTRA1, FP-rhodamine activity-based probe, fluorescence polarization; inhibition, % at 5.96 µM; 66% of 1,600 active; AID 540248;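 active = mean inhibition over three repeats above a set limit taken from the earlier primary screen, cut at about 37% in these data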;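 note: 0% = HTRA1 with DMSO and 100% = wells lacking HTRA1; inhibitors block probe binding so polarization drops and inhibition rises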
BSA TAMRA ctr = interferes with TAMRA-BSA probe, flagging TCR-CD3 hits; 10% of 1,200 active; inhibition, % at 9.4 µM; TAMRA-labeled BSA probe fluorescence counterscreen; AID 652035; shares compounds with TCR CD3 inh; in the data active = inhibition above about 23%;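 note: 0% = buffer low control and 100% = reference high control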
TCR-CD3 inh conf = TCR-CD3 interaction inhibition, confirmation; inhibition, % at 9.4 µM; 48% of 1,200 active; TAMRA-labeled TCR probe fluorescence binding assay; AID 652036; shares compounds with TCR CD3 inh
rCAG binder conf = r(CAG) RNA repeat binding, confirmation | AID 652065 | inhibition, % at 3 µM | shares compounds with rCAG RNA binder | 70% of 4,300 active | TO-PRO-1 dye displacement fluorescence;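 active = inhibition above a per-plate cutoff, the mean inhibition of sample wells plus 3 SD, cut at about 35% in these data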;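 note: loss of TO-PRO-1 fluorescence as compound displaces dye from 1x1 AA loop RNA; 0% = DMSO only wells and 100% = 100 µM mitoxantrone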
dCAG dye counter = DNA CAG dye complex inhibition counter-screen. inhibition, % at 3 µM. 94% of 4,300 active. d(CAG) DNA oligo TO-PRO-1 dye displacement, fluorescence. shares compounds with rCAG RNA binder;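 active = inhibition above its plate's cutoff, the mean test-well inhibition plus 3 SD, cut at about 4.8% in these data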;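 note: 0% = DNA dye mix with DMSO and 100% = 100 µM mitoxantrone; hits displace the dye from DNA and so lower well fluorescence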
mABHD4 conf = confirmation of mouse ABHD4 inhibitors | shares compounds with mABHD4 FP | purified mABHD4, FP-Rh probe fluorescence polarization | inhibition, % at 8.92 µM | 55% of 1,800 active | AID 720658;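 active = mean inhibition across replicates above the hit cutoff set in the primary screen, cut at about 30% in these data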;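 note: 0% = wild-type ABHD4 with DMSO and 100% = catalytically dead S159A mutant with DMSO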
SIAE inh conf = confirmation of human SIAE inhibitors. inhibition, % at 9.66 µM. 13% of 2,300 active. SIAE FP-Rh activity-based probe, fluorescence polarization. shares compounds with SIAE primary;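 active = mean inhibition of the replicates above the hit cutoff set in the primary screen, cut at about 17% in these data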;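 note: 0% = SIAE with DMSO and probe and 100% = probe without SIAE; inhibitors lower polarization as more probe stays unbound to SIAE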
Active calls of the source: *. Cut-off read from the data, not from the text of the source, unless noted: active = inhibition above about 19%; inactive = the rest.

`CSc1ccc(Cl)c(C(=O)NCc2ccco2)c1` gave TCR CD3 inh 7.4, mABHD4 FP 4.3, rCAG RNA binder 4.1, SIAE primary 2.4 and HTRA1 inh -3.0.
Cc1oc2c(O)c(O)ccc2c(=O)c1-c1ccccc1 was read as TCR CD3 inh 7.5, mABHD4 FP 41.2*, rCAG RNA binder 8.4, SIAE primary 7.2, HTRA1 inh 51.8*, HTRA1 conf 40.9* and mABHD4 conf 16.2.
`CCOC(=O)C1=C(C)N=C2c3ccccc3C(=O)C2C1c1ccc(Cl)cc1` (stereo unspecified) gave TCR CD3 inh -1.8, mABHD4 FP 34.6*, rCAG RNA binder 4.0, SIAE primary 18.6*, HTRA1 inh 38.0*, HTRA1 conf 34.5, mABHD4 conf 66.1* and SIAE inh conf 5.9.
For Oc1ccc(/C=N/Nc2cc(N3CCCC3)nc(N3CCCC3)n2)cc1O the results were TCR CD3 inh 33.0*, mABHD4 FP 35.4*, rCAG RNA binder 39.6*, SIAE primary 21.9*, HTRA1 inh 57.8*, HTRA1 conf 140.0* and mABHD4 conf 39.7*.
CCOC(=O)C1(C)C=C(Nc2ccc(O)cc2)C(=O)N1c1ccc(O)cc1 (stereo unspecified) was read as TCR CD3 inh 40.3*, mABHD4 FP 75.6*, rCAG RNA binder 10.2, SIAE primary 15.6, HTRA1 inh 54.9*, HTRA1 conf 7.0, BSA TAMRA ctr 6.9, TCR-CD3 inh conf 8.8 and mABHD4 conf 4.6.
`CSc1cccc(NC(=S)N(Cc2ccccc2)Cc2cccnc2)c1` gave TCR CD3 inh -11.9, mABHD4 FP -0.2, rCAG RNA binder -1.6, SIAE primary 3.0 and HTRA1 inh -11.0.
N#CC1=C2SCN(Cc3ccco3)CN2C(=O)CC1c1ccccc1F (stereo unspecified) was read as HTRA1 inh 2.9.
For CSc1cc(-c2ccccc2)n(C)c(=O)c1C#N the results were TCR CD3 inh -2.0, mABHD4 FP -11.8, rCAG RNA binder 5.8, SIAE primary -2.2 and HTRA1 inh -8.5.
For Cn1c(=O)c(Nc2ccc(O)cc2)c2c3c(cccc31)C(=O)c1ccccc1-2 the results were TCR CD3 inh 15.6, mABHD4 FP 74.4*, rCAG RNA binder -43.0, SIAE primary 25.6*, HTRA1 inh 77.6*, HTRA1 conf 86.5*, mABHD4 conf 64.6* and SIAE inh conf 13.9.
`NS(=O)(=O)c1ccc(N/N=C/c2ccc(O)c(O)c2O)c([N+](=O)[O-])c1` gave TCR CD3 inh 59.1*, mABHD4 FP 60.1*, rCAG RNA binder 54.7*, SIAE primary 36.8*, HTRA1 inh 78.4*, HTRA1 conf 67.2*, BSA TAMRA ctr -10.2, TCR-CD3 inh conf 73.8*, rCAG binder conf 76.0*, dCAG dye counter 37.7*, mABHD4 conf 62.5* and SIAE inh conf 11.0.
